The values below come from ChEMBL document CHEMBL1221232, “Synthesis and biological activity of 4''-O-acyl derivatives of 14- and 15-membered macrolides linked to omega-quinolone-carboxylic unit” (Bioorg Med Chem, 2010).

≈ marks a conversion by molar mass, not a printed value.

For data set [1], the system named is Staphylococcus aureus. In words: Antibacterial activity against erythromycin-sensitive Staphylococcus aureus ATCC 13709 by broth microdilution method. It is filed as functional. The method in brief: (§1)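 MIC by CLSI broth microdilution. Inocula from agar-grown cultures: chocolate agar for H. influenzae, Columbia agar with 5% sheep blood for M. catarrhalis, Mueller-Hinton agar for S. aureus. Read as minimum inhibitory concentration in µg/mL.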

Data set [2] deals with Staphylococcus aureus. In words: Antibacterial activity against efflux-mediated macrolide resistance Staphylococcus aureus PK1 by broth microdilution method. Format: functional. Summed up: (§2)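 MIC by CLSI broth microdilution. Staphylococci were grown on Mueller-Hinton agar before testing. The MIC is the lowest concentration inhibiting growth.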
Background: In broth dilution the organism is exposed to a series of concentrations in liquid medium.

The test system of data set [3] is Streptococcus pneumoniae. Put plainly: Antibacterial activity against efflux-mediated macrolide resistance Streptococcus pneumoniae Ci137 by broth microdilution method. It is filed as functional. Summed up: (§3)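 MIC by CLSI broth microdilution, except that the streptococcal medium used 5% horse serum in place of lysed blood. Streptococcal inocula came from Columbia agar with 5% sheep blood. The MIC is the lowest concentration inhibiting growth.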

The subject of data set [4] is Streptococcus pyogenes. In words: Antibacterial activity against efflux-mediated macrolide resistance Streptococcus pyogenes 2 by broth microdilution method. It is filed as functional. Summed up:
as §3

The test system of data set [5] is Staphylococcus aureus. In words: Antibacterial activity against macrolide, licosamide and streptogramin inducible-resistance Staphylococcus aureus 90256 by broth microdilution method. Format: functional. The method in brief: as §2
Data set [6] relates to Streptococcus pneumoniae. Put plainly: Antibacterial activity against inducible resistance to macrolide and constitutive resistance to lincosamide Streptococcus pneumoniae 134 GR M by broth microdilution method. Format: functional. The method in brief: as §3
In data set [7] the test system is Streptococcus pyogenes. In words: Antibacterial activity against macrolide, licosamide and streptogramin inducible-resistance Streptococcus pyogenes 11 by broth microdilution method. Format: functional. Summed up:
as §3

In data set [8] the test system is Streptococcus pneumoniae. Put plainly: Antibacterial activity against constitutive MLS-resistance Streptococcus pneumoniae 58 by broth microdilution method. Format: functional. The method in brief: as §3
Data set [9] has as its system Streptococcus pyogenes. Put plainly: Antibacterial activity against constitutive MLS resistance Streptococcus pyogenes 166 GR-Micro by broth microdilution method. It is filed as functional. Summed up: as §3
Data set [10] concerns Haemophilus influenzae. In words: Antibacterial activity against Haemophilus influenzae ATCC 49247 by broth microdilution method. Format: functional. The method in brief: as §1
In data set [11] the test system is Moraxella catarrhalis. In words: Antibacterial activity against Moraxella catarrhalis ATCC 23246 by broth microdilution method. It is filed as functional. The method in brief: as §1
The test system of data set [12] is Rattus norvegicus. Put plainly: Clearance in Sprague-Dawley rat blood as % of liver blood flow at 30 mg/kg, po and 5 mg/kg, iv. The conditions noted are these: in vivo. Format: ADME, organism-based. The method in brief: (§4)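 Po/iv crossover study in male Sprague-Dawley rats. Target doses were 30 mg/kg po (fasted) and 5 mg/kg iv (fed). Compound was given as a solution in 1.0% DMSO and 20% (w/v) Encapsin, in saline for iv or water for po, pH 3.5–4.0. Blood was sampled at several timepoints up to 1800 min and hemolyzed 1:1 with water.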

Data set [13] in a line: Volume of distribution at steady state in Sprague-Dawley rat blood at 30 mg/kg, po and 5 mg/kg, iv. Format: ADME, organism-based. The conditions noted are these: whole blood, read-out: Vdss. Summed up:
as §4

A short description of data set [14]: Oral bioavailability in Sprague-Dawley rat blood at 30 mg/kg. It is filed as ADME, organism-based. The conditions noted are these: whole blood. Summed up:
as §4

For data set [15], the system named is Rattus norvegicus. Put plainly: Liver blood flow in Sprague-Dawley rat blood at 30 mg/kg, po and 5 mg/kg, iv. Format: ADME, organism-based. The conditions noted are these: in vivo. The method in brief:
as §4

Broadly, the bioavailability is dose-corrected exposure relative to a reference, in per cent. High values mean much systemic uptake, low ones little systemic uptake.

As for `CC[C@H]1OC(=O)[C@H](C)[C@@H](O[C@H]2C[C@@](C)(OC)[C@@H](OC(=O)CCOCCOCCCc3ccc4c(c3)c(=O)c(C(=O)O)cn4CC)[C@H](C)O2)[C@H](C)[C@@H](O[C@@H]2O[C@H](C)C[C@H](N(C)C)[C@H]2O)[C@](C)(O)C[C@@H](C)CN(C)[C@H](C)[C@@H](O)[C@]1(C)O`, the MIC in data set [1] is no more than 0.125 µg/mL; in data set [2], 0.25 µg/mL (≈ 0.223 µM); in data set [3], no more than 0.125 µg/mL; in [4] it was no more than 0.125 µg/mL; in [5], 0.25 µg/mL (≈ 0.223 µM); in data set [6], 0.25 µg/mL (≈ 0.223 µM). In addition, the MIC is no more than 0.125 µg/mL in [7]; no more than 0.125 µg/mL in data set [8]; no more than 0.125 µg/mL in data set [9]; 1 µg/mL (≈ 0.891 µM) in data set [10]; no more than 0.125 µg/mL in [11]. In data set [10], this compound yielded an MIC50 of 1 µg/mL (≈ 0.891 µM). This compound also came in with an MIC90 in [10] of 2 µg/mL (≈ 1.78 µM). The “Fraction of Liver Blood Flow” value in data set [12] is 35%. The Vd in data set [13] was determined as 10.4 L/kg. For the same compound, the bioavailability in data set [14] was 22%.

Regarding `CC[C@H]1OC(=O)[C@H](C)[C@@H](O[C@H]2C[C@@](C)(OC)[C@@H](OC(=O)CCOCCOCCCc3ccc4c(c3)c(=O)c(C(=O)O)cn4C3CC3)[C@H](C)O2)[C@H](C)[C@@H](O[C@@H]2O[C@H](C)C[C@H](N(C)C)[C@H]2O)[C@](C)(O)C[C@@H](C)CN(C)[C@H](C)[C@@H](O)[C@]1(C)O`, the MIC was no more than 0.125 µg/mL in data set [1]; no more than 0.125 µg/mL in data set [2]; no more than 0.125 µg/mL in [3]; no more than 0.125 µg/mL in data set [4]; no more than 0.125 µg/mL in [5]; 0.25 µg/mL (≈ 0.22 µM) in data set [6]. Further, the MIC in data set [7] was no more than 0.125 µg/mL; in [8], no more than 0.125 µg/mL; in data set [9], 0.5 µg/mL (≈ 0.441 µM); in data set [10], 2 µg/mL (≈ 1.76 µM); in [11], 0.5 µg/mL (≈ 0.441 µM). The same compound displayed an MIC50 in data set [10] of 1 µg/mL (≈ 0.882 µM). Moreover, the MIC90 in data set [10] is 2 µg/mL (≈ 1.76 µM). In addition, in [15], the LBF is listed as 43%. Further, the Vd in [13] turned out to be 10.5 L/kg. The bioavailability in data set [14] was 16%.

`CCCn1cc(C(=O)O)c(=O)c2cc(CCCOCCOCCC(=O)O[C@H]3[C@H](C)O[C@@H](O[C@H]4[C@H](C)[C@@H](O[C@@H]5O[C@H](C)C[C@H](N(C)C)[C@H]5O)[C@](C)(O)C[C@@H](C)CN(C)[C@H](C)[C@@H](O)[C@](C)(O)[C@@H](CC)OC(=O)[C@@H]4C)C[C@@]3(C)OC)ccc21`: the MIC in data set [1], in data set [2], in data set [3], in [4], in [5] and in data set [6] was no more than 0.125 µg/mL in each case. Also, the MIC is no more than 0.125 µg/mL in data set [7]; no more than 0.125 µg/mL in data set [8]; 0.25 µg/mL (≈ 0.22 µM) in data set [9]; 1 µg/mL (≈ 0.88 µM) in data set [10]; 0.5 µg/mL (≈ 0.44 µM) in [11]. In data set [10], this compound showed an MIC50 of 1 µg/mL (≈ 0.88 µM). Besides, in [10], the MIC90 was 2 µg/mL (≈ 1.76 µM).

Regarding `CC[C@H]1OC(=O)[C@H](C)[C@@H](O[C@@H]2O[C@@H](C)C[C@](C)(OC)[C@H]2OC(=O)CCOCCOCCCc2ccc3c(c2)c(=O)c(C(=O)O)cn3CC)[C@H](C)[C@@H](O[C@@H]2O[C@H](C)C[C@H](N(C)C)[C@H]2O)[C@](C)(OC)C[C@@H](C)C(=O)[C@H](C)[C@H]2N(C)C(=O)O[C@]12C`, the MIC was no more than 0.125 µg/mL in data set [1]; 0.5 µg/mL (≈ 0.431 µM) in data set [2]; no more than 0.125 µg/mL in data set [3]; no more than 0.125 µg/mL in [4]; 0.25 µg/mL (≈ 0.215 µM) in data set [5]; no more than 0.125 µg/mL in [6]. Further, the MIC in [7] was no more than 0.125 µg/mL; in data set [8], no more than 0.125 µg/mL; in data set [9], no more than 0.125 µg/mL; in [10], 1 µg/mL (≈ 0.862 µM); in data set [11] it was no more than 0.125 µg/mL.

Consider `CC[C@H]1OC(=O)[C@H](C)[C@@H](O[C@@H]2O[C@@H](C)C[C@](C)(OC)[C@H]2OC(=O)CCOCCOCCCc2ccc3c(c2)c(=O)c(C(=O)O)cn3CC)[C@H](C)[C@@H](O[C@@H]2O[C@H](C)C[C@H](N(C)C)[C@H]2O)[C@](C)(O)C[C@@H](C)/C(=N\OCOCCOC)[C@H](C)[C@@H](O)[C@]1(C)O`, for which the MIC is 0.5 µg/mL (≈ 0.413 µM) in data set [1]; 1 µg/mL (≈ 0.826 µM) in [2]; no more than 0.125 µg/mL in data set [3]; no more than 0.125 µg/mL in data set [4]; 8 µg/mL (≈ 6.61 µM) in data set [5]; 0.5 µg/mL (≈ 0.413 µM) in data set [6]. Also, the MIC in data set [7] was no more than 0.125 µg/mL; in data set [8], 1 µg/mL (≈ 0.826 µM); in data set [9] it was 1 µg/mL (≈ 0.826 µM); in [10], 4 µg/mL (≈ 3.3 µM); in [11] it was 1 µg/mL (≈ 0.826 µM).

For `CC[C@H]1OC(=O)[C@H](C)[C@@H](O[C@@H]2O[C@@H](C)C[C@](C)(OC)[C@H]2OC(=O)CCOCCOCCCc2ccc3c(c2)c(=O)c(C(=O)O)cn3CC)[C@H](C)[C@@H](O[C@@H]2O[C@H](C)C[C@H](N(C)C)[C@H]2O)[C@](C)(OC)C[C@@H](C)C(=O)[C@H](C)[C@H]2NC(=O)O[C@@]21C`, the MIC in data set [1], in data set [2], in data set [3], in [4], in data set [5] and in [6] was no more than 0.125 µg/mL each time. Also, the MIC in data set [7] was no more than 0.125 µg/mL; in [8] it was no more than 0.125 µg/mL; in [9] it was no more than 0.125 µg/mL; in data set [10], 1 µg/mL (≈ 0.872 µM); in data set [11] it was 1 µg/mL (≈ 0.872 µM). In data set [10], this compound came in with an MIC50 of 2 µg/mL (≈ 1.74 µM). The MIC90 in [10] stood at 4 µg/mL (≈ 3.49 µM).

For the compound `CC[C@H]1OC(=O)[C@H](C)[C@@H](O[C@H]2C[C@@](C)(OC)[C@@H](O)[C@H](C)O2)[C@H](C)[C@@H](O[C@@H]2O[C@H](C)C[C@H](N(C)C)[C@H]2O)[C@](C)(O)C[C@@H](C)CN(C)[C@H](C)[C@@H](O)[C@]1(C)O` [AZITHROMYCIN], the MIC in [1] was 0.5 µg/mL (≈ 0.668 µM); in [2], greater than 64 µg/mL; in data set [3], 8 µg/mL (≈ 10.7 µM); in data set [4], 8 µg/mL (≈ 10.7 µM); in data set [5] it was greater than 64 µg/mL; in data set [6] it was greater than 64 µg/mL. Moreover, the MIC in [7] is greater than 64 µg/mL; in [8], greater than 64 µg/mL; in [9], greater than 64 µg/mL; in data set [10], 1 µg/mL (≈ 1.34 µM); in data set [11], no more than 0.125 µg/mL. Besides, in data set [10], the MIC50 is 1 µg/mL (≈ 1.34 µM). The compound further returned an MIC90 in data set [10] of 2 µg/mL (≈ 2.67 µM).

Consider `CC[C@H]1OC(=O)[C@H](C)C(=O)[C@H](C)[C@@H](O[C@@H]2O[C@H](C)C[C@H](N(C)C)[C@H]2O)[C@](C)(OC)C[C@@H](C)C(=O)[C@H](C)[C@H]2N(CCCCn3cnc(-c4cccnc4)c3)C(=O)O[C@]12C` [TELITHROMYCIN], for which the MIC in [1] is no more than 0.125 µg/mL; in data set [2], no more than 0.125 µg/mL; in data set [3], 0.25 µg/mL (≈ 0.308 µM); in data set [4] it was 0.5 µg/mL (≈ 0.616 µM); in data set [5], no more than 0.125 µg/mL; in [6] it was 0.25 µg/mL (≈ 0.308 µM). Moreover, the MIC was no more than 0.125 µg/mL in data set [7]; 0.25 µg/mL (≈ 0.308 µM) in data set [8]; 16 µg/mL (≈ 19.7 µM) in [9]; 2 µg/mL (≈ 2.46 µM) in [10]; no more than 0.125 µg/mL in [11].
